Laboratory results published in ChEMBL document CHEMBL5724801, “EUbOPEN Chemogenomics Library - Multiplex” (2024).
Several values for one entry are separate records, joined by “and”; a condition that tells them apart may be missing. Identical values can stand only once.

Test system: Fibroblast
Experiment: Multiplex assay against human fibroblast
Assay type: toxicity, cell-based
Method in brief: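 Live cells were stained at seeding with Hoechst33342, BioTracker Green Microtubule Cytoskeleton Dye, MitoTracker Red and Annexin V Alexa Fluor 680, then imaged on a CQ1 microscope at 37°C and 5% CO2 after compound addition. CellPathfinder machine-learning gating split cells into Hoechst high-intensity objects or normal cells. Normal cells were split into healthy, pyknosed or fragmented nuclei, and pyknosed cells into mitotic or apoptotic. Tubulin, mitochondrial-mass and membrane-permeability phenotypes are per cents of healthy-nucleus cells.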

[1] = 12 h, 1 µM, compound concentration 1 uM
[2] = 12 h, 10 µM, compound concentration 10 uM
[3] = 24 h, 1 µM, compound concentration 1 uM
[4] = 24 h, 10 µM, compound concentration 10 uM
[5] = 48 h, 1 µM, compound concentration 1 uM
[6] = 48 h, 10 µM, compound concentration 10 uM

Structure (SMILES): CCNC1(C(N)=O)CCN(c2ncnc3c2nc(-c2ccccc2Cl)n3-c2ccc(Cl)cc2)CC1 [OTENABANT]
- Population Apoptotic (%) [1]: 26% and 37%
- Population Fragmented Nuclei (%) [1]: 19% and 25%
- Population Healthy Nuclei (%) [1]: 63% and 48%
- Population Hoechst High Intensity Objects (%) [1]: 6% and 2%
- Population Membrane Permeable-Phenotype (%) [1]: 1% and 6%
- Population Mitochondria Different-Phenotype (%) [1]: 7% and 10%
- Population Mitotic Cells (%) [1]: 73% and 62%
- Population Normal (%) [1]: 93% and 97%
- Population Pyknosed Nuclei (%) [1]: 17% and 26%
- Population Tubulin-Different-Phenotype (%) [1]: 44% and 50%
- Total Cell Count [1]: 161 and 156
- Population Apoptotic (%) [2]: 57% and 40%
- Population Fragmented Nuclei (%) [2]: 22% and 30%
- Population Healthy Nuclei (%) [2]: 64% and 48%
- Population Hoechst High Intensity Objects (%) [2]: 4% and 3%
- Population Membrane Permeable-Phenotype (%) [2]: 0% and 12%
- Population Mitochondria Different-Phenotype (%) [2]: 16% and 18%
- Population Mitotic Cells (%) [2]: 42% and 59%
- Population Normal (%) [2]: 95% and 96%
- Population Pyknosed Nuclei (%) [2]: 12% and 21%
- Population Tubulin-Different-Phenotype (%) [2]: 90% and 87%
- Total Cell Count [2]: 170 and 216
- Population Apoptotic (%) [3]: 26% and 34%
- Population Fragmented Nuclei (%) [3]: 17% and 27%
- Population Healthy Nuclei (%) [3]: 66% and 43%
- Population Hoechst High Intensity Objects (%) [3]: 4% and 5%
- Population Membrane Permeable-Phenotype (%) [3]: 0% and 9%
- Population Mitochondria Different-Phenotype (%) [3]: 8% and 14%
- Population Mitotic Cells (%) [3]: 73% and 65%
- Population Normal (%) [3]: 95% and 94%
- Population Pyknosed Nuclei (%) [3]: 15% and 29%
- Population Tubulin-Different-Phenotype (%) [3]: 44% and 57%
- Total Cell Count [3]: 154 and 155
- Population Apoptotic (%) [4]: 54%
- Population Fragmented Nuclei (%) [4]: 22% and 37%
- Population Healthy Nuclei (%) [4]: 64% and 48%
- Population Hoechst High Intensity Objects (%) [4]: 2% and 5%
- Population Membrane Permeable-Phenotype (%) [4]: 0% and 7%
- Population Mitochondria Different-Phenotype (%) [4]: 37% and 30%
- Population Mitotic Cells (%) [4]: 45%
- Population Normal (%) [4]: 97% and 94%
- Population Pyknosed Nuclei (%) [4]: 12% and 13%
- Population Tubulin-Different-Phenotype (%) [4]: 96% and 88%
- Total Cell Count [4]: 174 and 235
- Population Apoptotic (%) [5]: 68% and 59%
- Population Fragmented Nuclei (%) [5]: 18% and 33%
- Population Healthy Nuclei (%) [5]: 69% and 42%
- Population Hoechst High Intensity Objects (%) [5]: 8% and 5%
- Population Membrane Permeable-Phenotype (%) [5]: 0% and 13%
- Population Mitotic Cells (%) [5]: 31% and 40%
- Population Normal (%) [5]: 91% and 94%
- Population Pyknosed Nuclei (%) [5]: 12% and 23%
- Population Tubulin-Different-Phenotype (%) [5]: 41% and 72%
- Total Cell Count [5]: 167 and 143
- Population Apoptotic (%) [6]: 78% and 61%
- Population Fragmented Nuclei (%) [6]: 30% and 46%
- Population Healthy Nuclei (%) [6]: 61% and 47%
- Population Hoechst High Intensity Objects (%) [6]: 8% and 2%
- Population Membrane Permeable-Phenotype (%) [6]: 0% and 7%
- Population Mitochondria Different-Phenotype (%) [6]: 49% and 26%
- Population Mitotic Cells (%) [6]: 21% and 38%
- Population Normal (%) [6]: 91% and 97%
- Population Pyknosed Nuclei (%) [6]: 8% and 6%
- Population Tubulin-Different-Phenotype (%) [6]: 92% and 89%
- Total Cell Count [6]: 187 and 299

Structure (SMILES): O=C1c2c(Br)c(Br)c(Br)c(Br)c2C(=O)N1c1ncc[nH]1
- Population Apoptotic (%) [1]: 13.21% and 28%
- Population Fragmented Nuclei (%) [1]: 9.34% and 7.04%
- Population Healthy Nuclei (%) [1]: 61.54% and 81.22%
- Population Hoechst High Intensity Objects (%) [1]: 0%
- Population Membrane Permeable-Phenotype (%) [1]: 4.46% and 1.16%
- Population Mitochondria Different-Phenotype (%) [1]: 9.82% and 9.25%
- Population Mitotic Cells (%) [1]: 86.79% and 72%
- Population Normal (%) [1]: 100%
- Population Pyknosed Nuclei (%) [1]: 29.12% and 11.74%
- Population Tubulin-Different-Phenotype (%) [1]: 16.96% and 14.45%
- Total Cell Count [1]: 182 and 213
- Population Apoptotic (%) [2]: 10.81% and 15.56%
- Population Fragmented Nuclei (%) [2]: 9.5% and 3.32%
- Population Healthy Nuclei (%) [2]: 69.83% and 75.36%
- Population Hoechst High Intensity Objects (%) [2]: 0%
- Population Membrane Permeable-Phenotype (%) [2]: 6.4% and 1.89%
- Population Mitotic Cells (%) [2]: 89.19% and 84.44%
- Population Normal (%) [2]: 100%
- Population Pyknosed Nuclei (%) [2]: 20.67% and 21.33%
- Population Tubulin-Different-Phenotype (%) [2]: 10.4% and 27.67%
- Total Cell Count [2]: 179 and 211
- Population Fragmented Nuclei (%) [3]: 11.34% and 5.44%
- Population Healthy Nuclei (%) [3]: 70.62% and 82.01%
- Population Hoechst High Intensity Objects (%) [3]: 0%
- Population Membrane Permeable-Phenotype (%) [3]: 5.84% and 4.08%
- Population Mitochondria Different-Phenotype (%) [3]: 7.3% and 2.55%
- Population Mitotic Cells (%) [3]: 91.43% and 60%
- Population Normal (%) [3]: 100%
- Population Pyknosed Nuclei (%) [3]: 18.04% and 12.55%
- Population Tubulin-Different-Phenotype (%) [3]: 16.06% and 11.73%
- Total Cell Count [3]: 194 and 239
- Population Apoptotic (%) [4]: 11.11% and 20%
- Population Fragmented Nuclei (%) [4]: 13.13% and 3.29%
- Population Healthy Nuclei (%) [4]: 73.23% and 84.98%
- Population Hoechst High Intensity Objects (%) [4]: 0%
- Population Membrane Permeable-Phenotype (%) [4]: 3.45% and 5.52%
- Population Mitochondria Different-Phenotype (%) [4]: 4.14% and 7.18%
- Population Mitotic Cells (%) [4]: 88.89% and 80%
- Population Normal (%) [4]: 100%
- Population Pyknosed Nuclei (%) [4]: 13.64% and 11.74%
- Population Tubulin-Different-Phenotype (%) [4]: 11.72% and 23.2%
- Total Cell Count [4]: 198 and 213
- Population Fragmented Nuclei (%) [5]: 10% and 10.04%
- Population Healthy Nuclei (%) [5]: 84.21% and 84.56%
- Population Hoechst High Intensity Objects (%) [5]: 0%
- Population Membrane Permeable-Phenotype (%) [5]: 0.62% and 1.83%
- Population Mitotic Cells (%) [5]: 63.64% and 92.86%
- Population Normal (%) [5]: 100%
- Population Pyknosed Nuclei (%) [5]: 5.79% and 5.41%
- Population Tubulin-Different-Phenotype (%) [5]: 6.88% and 17.81%
- Total Cell Count [5]: 190 and 259
- Population Fragmented Nuclei (%) [6]: 12.8% and 3.12%
- Population Healthy Nuclei (%) [6]: 85.31% and 89.29%
- Population Hoechst High Intensity Objects (%) [6]: 0%
- Population Membrane Permeable-Phenotype (%) [6]: 1.11% and 2%
- Population Normal (%) [6]: 100%
- Population Pyknosed Nuclei (%) [6]: 1.9% and 7.59%
- Total Cell Count [6]: 211 and 224

Structure (SMILES): COCCNc1nc2ccc(C#CC3(O)CCCCC3)cc2n1-c1ccnc(N)n1
- Population Apoptotic (%) [1]: 15.09% and 20.51%
- Population Fragmented Nuclei (%) [1]: 19.05% and 7.25%
- Population Healthy Nuclei (%) [1]: 44.9% and 73.91%
- Population Hoechst High Intensity Objects (%) [1]: 0%
- Population Membrane Permeable-Phenotype (%) [1]: 4.55% and 1.96%
- Population Mitochondria Different-Phenotype (%) [1]: 9.09% and 12.42%
- Population Mitotic Cells (%) [1]: 84.91% and 79.49%
- Population Normal (%) [1]: 100%
- Population Pyknosed Nuclei (%) [1]: 36.05% and 18.84%
- Population Tubulin-Different-Phenotype (%) [1]: 18.18% and 27.45%
- Total Cell Count [1]: 147 and 207
- Population Apoptotic (%) [2]: 2.5% and 7.32%
- Population Fragmented Nuclei (%) [2]: 15.71% and 12.57%
- Population Healthy Nuclei (%) [2]: 46.19% and 64%
- Population Hoechst High Intensity Objects (%) [2]: 0%
- Population Membrane Permeable-Phenotype (%) [2]: 7.22% and 1.79%
- Population Mitochondria Different-Phenotype (%) [2]: 27.84% and 21.43%
- Population Mitotic Cells (%) [2]: 97.5% and 92.68%
- Population Normal (%) [2]: 100%
- Population Pyknosed Nuclei (%) [2]: 38.1% and 23.43%
- Population Tubulin-Different-Phenotype (%) [2]: 56.7% and 54.46%
- Total Cell Count [2]: 210 and 175
- Population Apoptotic (%) [3]: 9.76% and 17.39%
- Population Fragmented Nuclei (%) [3]: 9.09% and 9.43%
- Population Healthy Nuclei (%) [3]: 62.24% and 79.72%
- Population Hoechst High Intensity Objects (%) [3]: 0%
- Population Membrane Permeable-Phenotype (%) [3]: 3.37% and 5.33%
- Population Mitochondria Different-Phenotype (%) [3]: 11.24% and 10.06%
- Population Mitotic Cells (%) [3]: 90.24% and 82.61%
- Population Normal (%) [3]: 100%
- Population Pyknosed Nuclei (%) [3]: 28.67% and 10.85%
- Population Tubulin-Different-Phenotype (%) [3]: 19.1% and 25.44%
- Total Cell Count [3]: 143 and 212
- Population Apoptotic (%) [4]: 12.33% and 20.59%
- Population Fragmented Nuclei (%) [4]: 14.35% and 10.86%
- Population Healthy Nuclei (%) [4]: 51.85% and 69.71%
- Population Hoechst High Intensity Objects (%) [4]: 0%
- Population Membrane Permeable-Phenotype (%) [4]: 3.57% and 1.64%
- Population Mitochondria Different-Phenotype (%) [4]: 25% and 18.03%
- Population Mitotic Cells (%) [4]: 87.67% and 79.41%
- Population Normal (%) [4]: 100%
- Population Pyknosed Nuclei (%) [4]: 33.8% and 19.43%
- Population Tubulin-Different-Phenotype (%) [4]: 66.96% and 65.57%
- Total Cell Count [4]: 216 and 175
- Population Apoptotic (%) [5]: 22.22% and 37.5%
- Population Fragmented Nuclei (%) [5]: 10.74% and 6.49%
- Population Healthy Nuclei (%) [5]: 77.18% and 86.58%
- Population Hoechst High Intensity Objects (%) [5]: 0%
- Population Membrane Permeable-Phenotype (%) [5]: 1.74% and 2.5%
- Population Mitotic Cells (%) [5]: 77.78% and 62.5%
- Population Normal (%) [5]: 100%
- Population Pyknosed Nuclei (%) [5]: 12.08% and 6.93%
- Population Tubulin-Different-Phenotype (%) [5]: 10.43% and 26.5%
- Total Cell Count [5]: 149 and 231
- Population Apoptotic (%) [6]: 11.43% and 24%
- Population Fragmented Nuclei (%) [6]: 12.66% and 9.66%
- Population Healthy Nuclei (%) [6]: 72.57% and 76.14%
- Population Hoechst High Intensity Objects (%) [6]: 0%
- Population Membrane Permeable-Phenotype (%) [6]: 2.91% and 5.97%
- Population Mitochondria Different-Phenotype (%) [6]: 18.02% and 10.45%
- Population Mitotic Cells (%) [6]: 88.57% and 76%
- Population Normal (%) [6]: 100%
- Population Pyknosed Nuclei (%) [6]: 14.77% and 14.2%
- Population Tubulin-Different-Phenotype (%) [6]: 42.44% and 58.96%
- Total Cell Count [6]: 237 and 176
